The source of these data is ChEMBL document CHEMBL1152862, “Tetrahydrobenzo- and benzofurobenzopyrones as a new class of potential photoreagents toward DNA” (2009).

Experiment [1] deals with Bacillus subtilis. The experiment in a line: Phototoxicity against Bacillus subtilis after 3 hrs irradiated with UV light by disk diffusion method. The class given is functional. In short, it runs like this:
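B. subtilis broth culture on nutrient agar (0.3% beef extract, 0.5% peptone, 0.1% K2HPO4, 1.5% agar). Plates held in the dark at 37 °C for 3 h so compounds diffuse through the agar. Uncovered dishes then exposed to 365 nm UV for 20 min and reincubated in the dark at 37 °C overnight. Photosensitizing activity read as inhibition zones.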

Experiment [2] deals with Bacillus subtilis. The experiment in a line: Antimicrobial activity against Bacillus subtilis incubated in dark for 3 hrs by disk diffusion method. In kind it is functional. In short, it runs like this: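 Nutrient agar (0.3% beef extract, 0.5% peptone, 0.1% dipotassium hydrogen phosphate, 1.5% agar) seeded with B. subtilis broth culture. Duplicate control plate kept unirradiated at 37 °C overnight in the incubator. Read-out is the size of the inhibition zones.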

Experiment [3] has as its system Nucleic Acid. The experiment in a line: Binding affinity to DNA. In kind it is nucleic-acid assay.

Calls of active or inactive are those of the source. No cut-off for these calls is given here.

In the case of `O=c1cc(-c2ccccc2)c2cc3c4c(oc3cc2o1)CCCC4`, the “inhibition zone (IZ)” value in experiment [1] is listed as 7 mm; in experiment [2] it was 9 mm.
As for `O=c1cc(-c2ccccc2)c2cc3c(cc2o1)oc1ccccc13`, the result in experiment [3] was Active. Moreover, the figures for the “inhibition zone (IZ)” value in experiment [1] and in experiment [2] were 13 mm and 10 mm, respectively.
With `COc1c2occc2cc2ccc(=O)oc12` [METHOXSALEN], in experiment [1], the “inhibition zone (IZ)” value was 12 mm.
For the compound `Cc1cc(=O)oc2cc3c(cc12)oc1ccccc13`, the result in experiment [3] was Active. In addition, the results for the “inhibition zone (IZ)” value in experiment [1] and in experiment [2] were 16 mm and 12 mm, respectively.
On the same counts, the results for `Cc1cc(=O)oc2ccc3oc4ccccc4c3c12` are “Active”, 14 mm and 11 mm.
On the same counts, the results for `O=c1cc(-c2ccccc2)c2ccc3oc4ccccc4c3c2o1` are “Active”, 14 mm and 13 mm.
In the case of `O=c1cc(-c2ccccc2)c2ccc3oc4c(c3c2o1)CCCC4`, the “inhibition zone (IZ)” value in experiment [1] came to 5 mm.
